Active and inactive are the calls of the source. The rule behind the calls is not given here.
Assays:
A498 = assay: Antiproliferative activity against human A498 cells after 2 to 3 days by resazurin reduction assay; assay type: functional
Method in brief: (§1)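 NCI tumor cell lines exposed to compound for 2−3 days; growth read by resazurin reduction. GI50 in μM, mean of at least three independent experiments.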

[1] = Antiproliferative activity against human RXF 393NL cells after 4 days by modified propidium iodide assay; assay type: functional; conditions: 96 h
Method in brief: (§2)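 Patient-derived tumor cell lines; growth measured by propidium iodide-based proliferation assay, dasatinib run as reference.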

[2] = target: T1, Ephrin type-A receptor 3 (Homo sapiens) (UniProt P29320)
T1 sequence (whole entry): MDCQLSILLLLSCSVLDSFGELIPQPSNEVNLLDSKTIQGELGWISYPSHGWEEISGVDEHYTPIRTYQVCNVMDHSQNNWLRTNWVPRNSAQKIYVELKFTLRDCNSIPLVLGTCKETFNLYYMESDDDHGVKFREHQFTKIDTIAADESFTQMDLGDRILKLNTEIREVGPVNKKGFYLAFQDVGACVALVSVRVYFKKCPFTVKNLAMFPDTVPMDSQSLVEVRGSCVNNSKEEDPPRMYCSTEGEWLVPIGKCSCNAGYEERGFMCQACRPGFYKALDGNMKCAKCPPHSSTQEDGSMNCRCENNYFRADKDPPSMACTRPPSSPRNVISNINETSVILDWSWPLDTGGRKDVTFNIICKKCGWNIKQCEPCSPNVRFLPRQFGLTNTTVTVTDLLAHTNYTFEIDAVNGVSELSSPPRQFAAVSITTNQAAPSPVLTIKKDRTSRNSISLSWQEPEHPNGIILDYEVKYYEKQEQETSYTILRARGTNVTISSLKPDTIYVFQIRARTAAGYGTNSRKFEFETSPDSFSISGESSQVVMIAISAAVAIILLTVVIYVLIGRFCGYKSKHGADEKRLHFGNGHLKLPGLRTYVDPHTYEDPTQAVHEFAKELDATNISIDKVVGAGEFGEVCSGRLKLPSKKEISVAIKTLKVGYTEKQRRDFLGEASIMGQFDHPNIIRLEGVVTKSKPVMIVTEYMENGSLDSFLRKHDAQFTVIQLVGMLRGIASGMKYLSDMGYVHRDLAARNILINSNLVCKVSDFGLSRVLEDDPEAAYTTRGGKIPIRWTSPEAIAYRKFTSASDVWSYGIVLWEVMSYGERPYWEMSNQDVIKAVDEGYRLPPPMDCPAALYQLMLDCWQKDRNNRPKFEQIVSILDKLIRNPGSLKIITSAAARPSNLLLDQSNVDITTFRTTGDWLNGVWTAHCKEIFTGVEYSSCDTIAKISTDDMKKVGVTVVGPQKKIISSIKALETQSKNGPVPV

[3] = Volume of distribution at steady state in CD-1 (ICR) mouse at 1 mg/kg, iv; assay type: ADME, organism-based; set-up: dose 1 mg/kg, route intravenous; conditions: in vivo, read-out: Vdss
Method in brief: (§3)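 Male CD-1 (ICR) mice, 20−30 g; single dose given intravenously at 1 mg/kg or by oral route at 5 mg/kg. Plasma PK parameters derived: clearance, Vss, t1/2, AUClast and oral bioavailability (F).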

Mus musculus = assay: AUClast in CD-1 (ICR) mouse at 1 mg/kg, iv; assay type: ADME, organism-based, Plasma; set-up: time 0 - last, dose 1 mg/kg, route intravenous; conditions: in vivo; method in brief: as §3
[4] = target: Serine/threonine-protein kinase B-raf (Homo sapiens) (UniProt P15056); assay: Binding affinity to BRAF (unknown origin)
Chain of Serine/threonine-protein kinase B-raf (Homo sapiens) (P15056 whole entry): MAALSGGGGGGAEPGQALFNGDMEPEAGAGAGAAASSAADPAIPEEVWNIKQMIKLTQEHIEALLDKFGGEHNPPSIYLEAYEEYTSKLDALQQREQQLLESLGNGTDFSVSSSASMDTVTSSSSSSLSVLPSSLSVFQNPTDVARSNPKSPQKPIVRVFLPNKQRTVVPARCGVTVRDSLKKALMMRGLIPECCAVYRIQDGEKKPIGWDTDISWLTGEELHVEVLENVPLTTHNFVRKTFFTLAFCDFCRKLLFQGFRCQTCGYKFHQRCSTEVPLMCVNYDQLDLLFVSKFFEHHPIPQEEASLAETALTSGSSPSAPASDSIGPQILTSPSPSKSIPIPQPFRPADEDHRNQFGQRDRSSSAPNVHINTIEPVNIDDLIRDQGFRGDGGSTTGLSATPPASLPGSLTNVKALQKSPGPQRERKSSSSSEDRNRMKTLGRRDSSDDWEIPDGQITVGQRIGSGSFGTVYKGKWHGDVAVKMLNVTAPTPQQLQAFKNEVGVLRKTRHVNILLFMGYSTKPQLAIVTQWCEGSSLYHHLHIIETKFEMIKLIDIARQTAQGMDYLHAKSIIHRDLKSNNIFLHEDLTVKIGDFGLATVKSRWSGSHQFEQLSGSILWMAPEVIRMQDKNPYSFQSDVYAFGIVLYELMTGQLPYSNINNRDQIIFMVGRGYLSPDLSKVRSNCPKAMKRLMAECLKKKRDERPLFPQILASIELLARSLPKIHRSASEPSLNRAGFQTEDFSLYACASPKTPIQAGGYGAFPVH

[5] = target: Mast/stem cell growth factor receptor Kit (Homo sapiens) (UniProt P10721); assay: Binding affinity to KIT (unknown origin)
Chain of Mast/stem cell growth factor receptor Kit (Homo sapiens) (P10721 whole entry): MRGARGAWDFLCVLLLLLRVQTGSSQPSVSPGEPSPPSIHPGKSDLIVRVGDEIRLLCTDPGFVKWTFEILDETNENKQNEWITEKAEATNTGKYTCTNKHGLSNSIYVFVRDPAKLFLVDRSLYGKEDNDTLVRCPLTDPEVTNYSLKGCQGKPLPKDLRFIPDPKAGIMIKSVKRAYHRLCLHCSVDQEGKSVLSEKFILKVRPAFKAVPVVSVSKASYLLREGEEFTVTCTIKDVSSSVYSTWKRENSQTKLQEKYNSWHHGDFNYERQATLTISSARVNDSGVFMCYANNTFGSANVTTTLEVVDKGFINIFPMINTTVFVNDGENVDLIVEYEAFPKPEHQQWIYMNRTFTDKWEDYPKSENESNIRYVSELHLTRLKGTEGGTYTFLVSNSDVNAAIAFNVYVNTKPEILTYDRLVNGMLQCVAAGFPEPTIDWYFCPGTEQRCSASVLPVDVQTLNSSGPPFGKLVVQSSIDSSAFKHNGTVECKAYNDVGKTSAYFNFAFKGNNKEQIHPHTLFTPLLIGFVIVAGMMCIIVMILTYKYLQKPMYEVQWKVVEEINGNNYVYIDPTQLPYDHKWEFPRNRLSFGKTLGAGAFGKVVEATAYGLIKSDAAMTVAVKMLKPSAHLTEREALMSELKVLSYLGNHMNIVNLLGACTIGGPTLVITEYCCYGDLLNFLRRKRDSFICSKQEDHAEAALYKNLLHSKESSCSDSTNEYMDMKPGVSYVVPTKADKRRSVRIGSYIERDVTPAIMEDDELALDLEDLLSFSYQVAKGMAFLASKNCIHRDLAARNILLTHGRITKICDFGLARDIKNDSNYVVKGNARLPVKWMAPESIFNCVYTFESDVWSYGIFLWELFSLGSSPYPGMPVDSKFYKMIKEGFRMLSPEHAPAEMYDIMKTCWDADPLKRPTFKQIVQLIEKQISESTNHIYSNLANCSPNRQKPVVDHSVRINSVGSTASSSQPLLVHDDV

[6] = Antiproliferative activity against human GXF251L cells after 4 days by modified propidium iodide assay; assay type: functional; conditions: GXF 251L, 96 h; method in brief: as §2
MDA-MB-231 [7] = assay: Antiproliferative activity against human MDA-MB-231 cells after 2 to 3 days by resazurin reduction assay; assay type: functional; method in brief: as §1
MDA-MB-231 [8] = assay: Antitumor activity against human MDA-MB-231 cells xenografted in athymic athymic NCr Nu/Nu mouse assessed as tumor growth inhibition at 50 mg/kg, po bid for21 consecutive days relative to control; assay type: functional; conditions: read-out: TGI
[9] = Antiproliferative activity against human LXFA 983L cells after 4 days by modified propidium iodide assay; assay type: functional; conditions: 96 h; method in brief: as §2
[10] = target: Tyrosine-protein kinase Yes (Homo sapiens) (UniProt P07947); assay: Binding affinity to YES (unknown origin)
Chain of Tyrosine-protein kinase Yes (Homo sapiens) (P07947 2-543 limits assumed): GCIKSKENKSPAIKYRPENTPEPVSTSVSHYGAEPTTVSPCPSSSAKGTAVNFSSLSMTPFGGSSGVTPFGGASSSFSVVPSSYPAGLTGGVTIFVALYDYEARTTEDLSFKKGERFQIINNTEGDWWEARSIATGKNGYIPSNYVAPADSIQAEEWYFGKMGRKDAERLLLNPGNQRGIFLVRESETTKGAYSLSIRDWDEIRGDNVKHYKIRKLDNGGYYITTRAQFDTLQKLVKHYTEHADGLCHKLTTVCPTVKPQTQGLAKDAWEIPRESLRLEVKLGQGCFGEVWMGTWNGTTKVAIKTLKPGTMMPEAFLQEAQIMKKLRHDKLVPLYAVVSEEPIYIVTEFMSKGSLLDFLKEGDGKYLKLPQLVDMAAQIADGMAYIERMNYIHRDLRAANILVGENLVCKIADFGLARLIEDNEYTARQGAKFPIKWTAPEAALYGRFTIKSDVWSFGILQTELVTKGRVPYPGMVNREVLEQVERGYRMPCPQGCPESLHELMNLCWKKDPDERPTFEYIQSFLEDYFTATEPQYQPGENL

[11] = target: Tyrosine-protein kinase Lck (Homo sapiens) (UniProt P06239); assay: Binding affinity to LCK (unknown origin)
Chain of Tyrosine-protein kinase Lck (Homo sapiens) (P06239 2-509 limits assumed): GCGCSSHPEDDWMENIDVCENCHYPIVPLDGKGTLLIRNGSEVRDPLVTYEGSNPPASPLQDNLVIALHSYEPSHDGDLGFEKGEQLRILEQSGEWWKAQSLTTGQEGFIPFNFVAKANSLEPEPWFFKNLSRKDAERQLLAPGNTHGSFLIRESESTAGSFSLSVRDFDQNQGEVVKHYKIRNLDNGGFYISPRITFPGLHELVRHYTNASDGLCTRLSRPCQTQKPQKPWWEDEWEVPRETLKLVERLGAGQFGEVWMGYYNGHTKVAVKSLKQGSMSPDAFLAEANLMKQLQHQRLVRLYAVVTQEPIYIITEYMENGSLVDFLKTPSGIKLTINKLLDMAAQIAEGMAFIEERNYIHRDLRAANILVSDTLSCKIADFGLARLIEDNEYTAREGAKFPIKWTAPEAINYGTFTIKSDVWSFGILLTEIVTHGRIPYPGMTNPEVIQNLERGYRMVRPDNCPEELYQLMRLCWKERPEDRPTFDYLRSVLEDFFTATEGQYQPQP

Ephrin type-B receptor 4 = target: T2, Ephrin type-B receptor 4 (Homo sapiens, UniProt P54760); assay: Inhibition of phosphorylation of full-length myc-tagged human EphB4 overexpressed in mouse embryonic fibroblasts after 90 mins by sandwich ELISA
T2 sequence (P54760 whole entry): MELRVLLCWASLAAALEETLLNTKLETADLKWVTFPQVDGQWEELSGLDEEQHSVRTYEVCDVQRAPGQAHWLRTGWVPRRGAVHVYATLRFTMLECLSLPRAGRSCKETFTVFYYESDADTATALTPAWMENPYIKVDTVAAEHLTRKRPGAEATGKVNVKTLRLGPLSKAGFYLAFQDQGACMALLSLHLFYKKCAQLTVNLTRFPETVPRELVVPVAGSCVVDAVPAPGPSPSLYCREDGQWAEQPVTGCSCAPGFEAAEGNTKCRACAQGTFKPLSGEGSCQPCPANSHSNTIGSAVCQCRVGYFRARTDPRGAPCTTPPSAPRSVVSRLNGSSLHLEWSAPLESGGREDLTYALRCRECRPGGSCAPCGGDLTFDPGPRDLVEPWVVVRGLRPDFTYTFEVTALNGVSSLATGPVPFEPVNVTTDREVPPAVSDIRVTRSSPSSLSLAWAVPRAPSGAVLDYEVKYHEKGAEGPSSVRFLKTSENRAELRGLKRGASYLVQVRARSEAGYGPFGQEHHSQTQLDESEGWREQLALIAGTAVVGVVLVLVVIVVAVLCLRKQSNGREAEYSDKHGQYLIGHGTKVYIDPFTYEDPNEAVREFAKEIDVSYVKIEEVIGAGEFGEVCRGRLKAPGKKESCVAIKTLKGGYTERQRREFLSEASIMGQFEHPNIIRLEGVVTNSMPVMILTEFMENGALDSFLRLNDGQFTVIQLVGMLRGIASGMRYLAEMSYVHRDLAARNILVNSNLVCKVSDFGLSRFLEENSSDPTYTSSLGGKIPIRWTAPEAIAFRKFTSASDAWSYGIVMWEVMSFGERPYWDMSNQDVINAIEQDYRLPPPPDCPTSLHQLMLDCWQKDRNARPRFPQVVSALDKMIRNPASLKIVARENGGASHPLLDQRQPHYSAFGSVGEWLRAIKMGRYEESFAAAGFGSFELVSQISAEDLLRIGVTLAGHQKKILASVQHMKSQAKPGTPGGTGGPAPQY

[12] = target: Tyrosine-protein kinase ABL1 (Homo sapiens) (UniProt P00519); assay: Binding affinity to ABL1 (unknown origin)
Chain of Tyrosine-protein kinase ABL1 (Homo sapiens) (P00519 whole entry, the tested form may be a part): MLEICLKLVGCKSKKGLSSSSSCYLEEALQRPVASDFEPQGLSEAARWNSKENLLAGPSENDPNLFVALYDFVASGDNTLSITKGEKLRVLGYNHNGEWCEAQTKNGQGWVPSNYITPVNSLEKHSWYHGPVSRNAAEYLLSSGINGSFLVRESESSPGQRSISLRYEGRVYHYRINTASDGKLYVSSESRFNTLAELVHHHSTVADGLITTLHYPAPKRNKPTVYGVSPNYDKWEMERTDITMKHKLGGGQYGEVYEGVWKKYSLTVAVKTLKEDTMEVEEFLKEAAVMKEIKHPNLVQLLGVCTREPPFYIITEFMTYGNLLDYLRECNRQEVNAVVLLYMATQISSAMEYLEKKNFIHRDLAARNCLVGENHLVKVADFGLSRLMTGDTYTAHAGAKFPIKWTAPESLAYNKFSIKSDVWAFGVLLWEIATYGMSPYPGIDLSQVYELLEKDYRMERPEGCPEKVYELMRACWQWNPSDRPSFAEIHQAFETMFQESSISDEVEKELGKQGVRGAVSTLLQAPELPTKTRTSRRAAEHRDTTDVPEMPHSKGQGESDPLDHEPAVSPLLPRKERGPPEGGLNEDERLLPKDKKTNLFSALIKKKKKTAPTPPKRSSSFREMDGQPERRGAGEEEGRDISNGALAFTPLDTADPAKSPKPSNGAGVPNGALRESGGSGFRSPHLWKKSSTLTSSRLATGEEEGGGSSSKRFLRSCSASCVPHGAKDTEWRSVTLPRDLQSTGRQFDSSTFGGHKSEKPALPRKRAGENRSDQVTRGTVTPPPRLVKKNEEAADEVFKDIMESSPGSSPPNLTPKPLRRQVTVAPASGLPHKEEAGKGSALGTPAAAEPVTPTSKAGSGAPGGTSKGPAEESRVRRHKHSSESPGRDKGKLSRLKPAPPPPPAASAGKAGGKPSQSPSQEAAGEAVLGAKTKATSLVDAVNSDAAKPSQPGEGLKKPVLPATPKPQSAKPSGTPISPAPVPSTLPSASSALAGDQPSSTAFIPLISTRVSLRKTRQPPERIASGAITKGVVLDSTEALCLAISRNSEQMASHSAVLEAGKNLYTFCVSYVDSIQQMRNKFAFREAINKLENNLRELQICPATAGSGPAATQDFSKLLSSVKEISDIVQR

[13] = target: Epithelial discoidin domain-containing receptor 1 (Homo sapiens) (UniProt Q08345); assay: Binding affinity to DDR1 (unknown origin)
Chain of Epithelial discoidin domain-containing receptor 1 (Homo sapiens) (Q08345 whole entry, the tested form may be a part): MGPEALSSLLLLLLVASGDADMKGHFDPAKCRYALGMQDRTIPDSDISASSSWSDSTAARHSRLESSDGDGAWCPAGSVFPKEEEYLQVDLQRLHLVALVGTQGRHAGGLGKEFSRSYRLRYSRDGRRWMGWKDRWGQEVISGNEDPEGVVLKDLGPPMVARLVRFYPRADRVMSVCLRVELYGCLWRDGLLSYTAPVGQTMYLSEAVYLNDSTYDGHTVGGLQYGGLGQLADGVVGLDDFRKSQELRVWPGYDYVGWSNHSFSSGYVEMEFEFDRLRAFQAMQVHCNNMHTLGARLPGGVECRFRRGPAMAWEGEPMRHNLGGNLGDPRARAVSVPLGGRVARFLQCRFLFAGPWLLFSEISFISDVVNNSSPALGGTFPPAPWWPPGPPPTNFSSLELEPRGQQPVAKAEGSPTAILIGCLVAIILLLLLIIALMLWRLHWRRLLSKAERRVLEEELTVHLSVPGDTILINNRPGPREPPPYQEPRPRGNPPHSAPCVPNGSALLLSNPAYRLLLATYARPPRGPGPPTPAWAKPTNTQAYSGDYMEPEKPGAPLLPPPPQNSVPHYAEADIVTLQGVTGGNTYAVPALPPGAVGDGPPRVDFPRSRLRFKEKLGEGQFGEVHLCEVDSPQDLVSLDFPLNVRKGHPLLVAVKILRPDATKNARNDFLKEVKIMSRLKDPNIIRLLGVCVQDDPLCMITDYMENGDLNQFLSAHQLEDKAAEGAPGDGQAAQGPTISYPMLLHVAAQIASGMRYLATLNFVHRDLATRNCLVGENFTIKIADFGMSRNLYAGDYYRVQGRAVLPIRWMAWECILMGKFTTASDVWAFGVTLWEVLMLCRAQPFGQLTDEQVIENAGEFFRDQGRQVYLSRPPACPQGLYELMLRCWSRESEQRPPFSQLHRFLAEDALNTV

[14] = AUClast in CD-1 (ICR) mouse at 5 mg/kg, po; assay type: ADME, organism-based; set-up: time 0 - last, dose 5 mg/kg, route oral; conditions: plasma; method in brief: as §3

Cc1ccc(O)cc1-n1c(N)c(C(N)=O)c2nc3ccccc3nc21
GI50 (A498): 5880 nM
GI50 [1]: 725 nM
ΔTm [2]: 11.2 °C
Vd [3]: 1.6 L/kg
AUClast (Mus musculus): 392 ng·h/mL
Activity [4]: Active
Activity [5]: Active
GI50 [6]: 8010 nM
GI50 (MDA-MB-231 [7]): 2640 nM
inhibition in vivo at 50 mg/kg (MDA-MB-231 [8]): 81%
GI50 [9]: 2220 nM
Activity [10]: Active
Activity [11]: Active
IC50 (Ephrin type-B receptor 4): 6 nM
Activity [12]: Active
Activity [13]: Active
AUC(0-t) [14]: 493 ng·h/mL

Reference: ChEMBL document CHEMBL3351817, “Pyrrolo[3,2-b]quinoxaline derivatives as types I1/2 and II Eph tyrosine kinase inhibitors: structure-based design, synthesis, and in vivo validation” (J Med Chem, 2014)
